In ChEMBL document CHEMBL1125827, “Synthesis and smooth muscle relaxant activity of a new series of potassium channel activators: 3-amido-1,1-dimethylindan-2-ols” (J Med Chem, 1991):

Tests used:
Cavia porcellus [1] = species on record: Cavia porcellus; assay: Intrinsic activity was measured for inhibition of spontaneous tone in guinea pig isolated trachealis; type: functional
In short: (§1)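 Spontaneously toned guinea pig trachealis, with compounds added cumulatively. Intrinsic activity is the ratio of maximum relaxation at concentrations up to 20 μM to the maximum relaxation produced by isoprenaline (10⁻³ M) at the end of the experiment, expressed as an arithmetic mean.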

Cavia porcellus [2] = species on record: Cavia porcellus; assay: Inhibition of spontaneous tone in guinea pig isolated trachealis; type: functional, Trachea
Cavia porcellus [3] = species on record: Cavia porcellus; assay: Intrinsic activity was measured for inhibition of spontaneous tone in guinea pig isolated trachealis; e=Insufficient material for evaluation; type: functional; in short: as §1
Cavia porcellus [4] = species on record: Cavia porcellus; assay: Compound was measured for inhibition of spontaneous tone in guinea pig isolated trachealis; e=Insufficient material for evaluation; type: functional
In short: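 Spontaneously developed tension held at […]. Compounds added cumulatively. Inhibition expressed as a percentage of the relaxation produced by isoprenaline (10⁻³ M) given at the end. IC50 is the concentration giving 50% of the isoprenaline response, read from the dose-response curve; generally a geometric mean of four or more determinations.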

Row | Structure (SMILES) | Intrinsic activity (Cavia porcellus [1]) | IC50 (Cavia porcellus [2]; Cavia porcellus, Trachea) [nM] | IC50 (Cavia porcellus [2]) [nM] | Intrinsic activity (Cavia porcellus [3]) | IC50 (Cavia porcellus [4])
1 | CC1(C)C=C(CN2CCCC2=O)c2cc(C#N)ccc21 | 0.6 | 14000 |  |  | 
2 | CC1(C)Oc2ccc(C#N)cc2C(N2CCCC2=O)C1O (centres undefined) [CROMAKALIM] | 0.89 |  |  |  | 
3 | CC1(C)c2ccc([N+](=O)[O-])cc2[C@@H](N2CCCCC2=O)[C@H]1O | 0.89 | 350 |  |  | 
4 | CCc1ccc2c(c1)[C@@H](N1CCCCC1=O)[C@H](O)C2(C)C | 0.84 | 2780 |  |  | 
5 | CC1(C)C=C(n2ccccc2=O)c2cc([N+](=O)[O-])ccc21 | 0.95 | 840 |  |  | 
6 | C[C@@H]1CCC(=O)N1C1=CC(C)(C)c2ccc([N+](=O)[O-])cc21 | 0.84 | 2420 |  |  | 
7 | CC1(C)c2ccc([N+](=O)[O-])cc2[C@@H](N2CCCC2=O)[C@@H]1O | 0.88 | 2800 |  |  | 
8 | CC1(C)c2cc(C#N)ccc2[C@@H](N2CCCCC2=O)[C@@H]1O | 0.17 | > 20000 |  |  | 
9 | CC1(C)c2ccc(I)cc2[C@@H](N2CCCCC2=O)[C@@H]1O | 0.96 |  |  |  | 
10 | C[C@@H]1CCC(=O)N1[C@@H]1c2cc([N+](=O)[O-])ccc2C(C)(C)[C@H]1O (stereo in doubt; 36) | 0.99 |  | 260 |  | 
11 | CC1(C)C=C(Cn2ccccc2=O)c2cc(C#N)ccc21 | 0.32 | > 20000 |  |  | 
12 | CC1(C)Oc2ccc(C#N)cc2[C@@H](N2CCCC2=O)[C@@H]1O [LEVCROMAKALIM] | 0.88 | 490 |  |  | 
13 | CC1(C)c2cc(C(F)(F)F)ccc2[C@@H](N2CCCCC2=O)[C@@H]1O | 0.15 | > 20000 |  |  | 
14 | CC1(C)C=C(N2CCCCC2=O)c2cc([N+](=O)[O-])ccc21 | 0.94 |  |  |  | 
15 | C[C@H]1CCC(=O)N1C1=CC(C)(C)c2ccc([N+](=O)[O-])cc21 |  |  |  | Insufficient material | Insufficient material
16 | CCc1ccc2c(c1)[C@@H](n1ccccc1=O)[C@H](O)C2(C)C | 0.93 | 2170 |  |  | 
17 | CC1(C)c2cc(C(F)(F)F)ccc2[C@@H](n2ccccc2=O)[C@@H]1O | 0.14 | > 20000 |  |  | 
18 | CC1(C)C=C(N2CCCCC2=O)c2ccc(C(F)(F)F)cc21 | 0.89 | 8500 |  |  | 
19 | CC1(C)c2ccc(N)cc2[C@@H](n2ccccc2=O)[C@@H]1O | 0.1 | > 20000 |  |  | 
20 | CC1CCC(=O)N1[C@@H]1c2cc([N+](=O)[O-])ccc2C(C)(C)[C@H]1O (stereo in doubt; 36b) | 0.9 |  | 3900 |  | 
21 | CC1(C)c2ccc([N+](=O)[O-])cc2[C@@H](N2CCCC2=O)[C@H]1O (relative stereo) | 0.26 | > 20000 |  |  | 
22 | CC1(C)c2ccc(C#N)cc2[C@@H](n2ccccc2=O)[C@@H]1O | 0.81 | 1940 |  |  | 
23 | O=C1CCCN1[C@@H]1c2cc([N+](=O)[O-])ccc2C[C@H]1O | 0.4 | > 20000 |  |  | 
24 | CCc1ccc2c(c1)C(C)(C)[C@@H](O)[C@@H]2N1CCCCC1=O | 0.4 | > 20000 |  |  | 
25 | C[C@@H]1CCC(=O)N1[C@@H]1c2cc([N+](=O)[O-])ccc2C(C)(C)[C@H]1O (stereo in doubt; 37) | 0.3 |  | > 20000 |  | 
26 | CC1(C)c2ccc(C#N)cc2[C@@H](N2CCCCC2=O)[C@@H]1O | 0.94 | 270 |  |  | 
27 | CC1CCC(=O)N1[C@@H]1c2cc([N+](=O)[O-])ccc2C(C)(C)[C@H]1O (stereo in doubt; 36a) | 0.89 |  |  |  | 
28 | CC1(C)C=C(n2ccccc2=O)c2cc(C#N)ccc21 | 0.77 | 5260 |  |  | 
29 | CC1(C)c2ccc([N+](=O)[O-])cc2[C@@H](n2ccccc2=O)[C@@H]1O | 0.89 | 150 |  |  | 
